Screens from PubChem.
HKDC1 inhibitor = HKDC1 (human) hexokinase inhibition. Q2TB90. recombinant HKDC1, G6PDH/diaphorase resazurin coupled fluorescence. inhibition, % at 20 µM. 0.16% of 340,000 active. AID 493160;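 active = inhibition above about 35% when tested at 20 µM, limit read from the data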;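 note: plate controls were DMSO wells with enzyme for no effect and DMSO wells lacking enzyme for full effect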
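Assay system: recombinant HKDC1 hexokinase; detection: coupled resazurin fluorescence, excitation 525 nm, emission 613 nm; benchmarks: DMSO-plus-enzyme-mix negative control, buffer-substituted positive control; compound dosing: single 20 µM dose; schedule: 90 min at room temperature in dark; also added: glucose plus 1 mM ATP as hexokinase substrates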
UCH37 inh = human UCH37 deubiquitinating enzyme inhibition | purified proteasome/UCH37, Ub-AMC cleavage fluorescence | 0.33% of 330,000 active | inhibition, % (test concentration not listed) | Q9Y5K5;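 active = mean inhibition over replicate wells above about 20%, limit read from the data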;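 note: 0% = compound-free wells with enzyme and 100% = wells lacking proteasome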
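Reagent: Ub-AMC substrate; assay system: Proteasome-associated human UCH37 deubiquitinase; controls: no-proteasome and no-compound wells; read-out: % inhibition of Ub-AMC cleavage fluorescence; timing: 30 min preincubation with enzyme, 25 min cleavage at room temperature; signal: AMC fluorescence from Ub-AMC cleavage, excitation 355 nm, emission 460 nm; buffer or medium: Tris-HCl pH 7.4 plus ovalbumin, ATP-MgCl2, DTT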
H9c2 protect = myocardial damage modulation in H9c2 cells. protection from H2O2 cell death, % at 20 µM. 0.63% of 360,000 active. H9c2 cardiomyocytes, H2O2 injury protection, ATPLite, 2 h;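 active = compounds giving at least 50% protection of heart cells from peroxide-induced death in the single-dose screen, raw or plate-pattern-corrected value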;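 note: 0% = DMSO wells with peroxide and 100% = DMSO wells without peroxide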
Beta2AR agonist = human beta-2 adrenergic receptor agonism by FAP; Am2.2-beta2AR cells, FAP receptor internalization, flow cytometry; response, % (test concentration not listed); 0.43% of 340,000 active;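 active = response above a set limit, near 3 SD of response in nonfluorescent compounds, cut at about 42% in these data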
Target sequence (P07550 whole entry, looked up): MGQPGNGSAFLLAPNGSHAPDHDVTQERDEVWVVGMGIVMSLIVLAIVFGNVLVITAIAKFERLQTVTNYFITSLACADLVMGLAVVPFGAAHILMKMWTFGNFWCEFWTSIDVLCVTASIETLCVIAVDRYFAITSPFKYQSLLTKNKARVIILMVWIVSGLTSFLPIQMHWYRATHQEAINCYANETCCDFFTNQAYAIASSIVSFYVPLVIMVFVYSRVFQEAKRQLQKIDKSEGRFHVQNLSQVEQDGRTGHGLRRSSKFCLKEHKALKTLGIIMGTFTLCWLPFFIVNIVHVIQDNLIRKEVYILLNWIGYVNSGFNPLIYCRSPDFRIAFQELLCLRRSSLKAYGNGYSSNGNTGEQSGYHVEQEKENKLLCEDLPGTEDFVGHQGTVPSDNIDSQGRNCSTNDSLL
PfGluPho inh = PfG6PD (Plasmodium falciparum) enzyme inhibition; inhibition, % at 20 µM; 0.78% of 350,000 active; PfGluPho enzyme, NADPH resazurin-diaphorase fluorescence;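 active = inhibition reaching at least a set limit at 20 µM in the primary screen, cut at about 59% in these data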;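 note: 0% = DMSO wells with substrate and 100% = DMSO wells lacking glucose-6-phosphate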
aDG glyco act = alpha-DG glycosylation activation. Pro5-aDG cells, alpha-DG glycosylation AlphaScreen (IIH6); 0% Pro5, 100% B10-LARGE cell signal. 0.22% of 360,000 active. activation, % at 10 µM. AID 624168;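 active = activation of at least 8% versus controls, or a plate z-score of at least 8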;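 note: Pro5 are CHO cells carrying HIG-tagged alpha-DG that lacks glycosylation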
Beta2AR ag CP1 = human beta-2 adrenergic receptor agonism, cherry pick | shares compounds with Beta2AR agonist | Am2.2-beta2AR cells, FAP surface receptor, flow cytometry; active compounds read low | percent response (surface receptor), % at 10 µM | 25% of 1,100 active | AID 540358;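 active = surface receptor percent response at or below 58%, roughly 3 SD from nonfluorescent compounds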
FAP fluor counter = counter-screen for beta-2AR agonists: fluorescence in Am2.2 cells | shares compounds with Beta2AR agonist | FAP fluorogen flow cytometry, fluorescence counterscreen; active compounds read low | calls only at 10 µM | 1,100 tested, under 10 active | AID 588765;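 active = percent response below a set limit in fluorescence channel 1 and below 50% in channel 8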
An asterisk follows results filed as active; i = inactive; . = no result shown; ! = not confirmed by another sample. This is a sample that favours compounds with a hit; in the whole collection about 2.1% have one here.

SMILES	HKDC1 inhibitor	UCH37 inh	H9c2 protect	Beta2AR agonist	PfGluPho inh	aDG glyco act	Beta2AR ag CP1	FAP fluor counter
O=C(NCCN1CCN(c2ccccc2)CC1)c1cccn2c(=O)c3ccccc3nc12	-1	-30	19	10	12	0	.	.
COc1ccc(-c2nc(NC(=O)c3cc(C(C)(C)C)nn3C)sc2C)cc1	7	-25	-6	29	21	-1	80	i
COc1ccc(-c2csc(NC(=O)CN3C(=O)C4CC=CCC4C3=O)n2)cc1OC (stereo not drawn)	-7	1	6	4	10	0	.	.
Cc1ccc(S(=O)(=O)NNc2c3ccccc3nc3ccc(Cl)cc23)cc1	.	.	-8	.	31	2	.	.
S=C(NCc1ccccn1)Nc1cccc(Cl)c1	-5	3	4	4	1	1	.	.
CCN(CC)c1ccc(/C=C2\CCC(/C=C(\C#N)C(=O)Nc3ccccc3F)=C2N2CCOCC2)cc1	18	11	-15	-7	46	0	.	.
CNC(=O)COC(=O)COc1ccc2c(C)cc(=O)oc2c1	-3	-30	29	-1	11	0	.	.
CC(=O)Nc1ccccc1NC(=O)CC(C)=NNC(=O)c1ccccn1	.	0	.	.	.	.	.	.
Cc1ccc(Cl)cc1N1CCN(C(=O)Cc2c(C(=O)O)[nH]c3ccc(Cl)cc23)CC1	7	9	-2	75*	-42	0	113	i
COc1ccc(-c2n[nH]c(=S)n2N=C/C=C/c2ccccc2OC)cc1	.	4	.	.	.	.	.	.
CC(C)c1ccc2c(c1)CC[C@H]1[C@](C)(CN)CCC[C@]21C	3	.	-48	50*!	0	0	79	i
Cc1cc(C)n(-c2nc3sc4c(c3c(=O)[nH]2)CCCC4)n1	.	-2	.	.	.	.	.	.
Cc1c(C(=O)NN=Cc2cccnc2)sc(N)c1C#N	.	-4	.	.	.	.	.	.
CCc1cc2c(nc1CC)CCN(CCC(C)=NOC[C@H]1O[C@H](c3ccccc3)C=C[C@@H]1Oc1ccc(OC)cc1)C2	.	1	.	.	.	.	.	.
CC(CC(=O)Nc1ccccc1C)=NNC(=O)Cc1csc(N)n1	.	0	.	.	.	.	.	.
Cn1c(SCC(=O)NCC2CCCO2)ncc(C(=O)Nc2ccc(Cl)cc2)c1=O (stereo not drawn)	-3	-181	-11	75*	17	0	79	i
Cc1ccccc1N=C/C=C1/C=C(c2ccccc2)OC(C)(C)O1	0	9	10	43*	0	0	85	i
COc1ccc([C@H]2/C=C\CN(Cc3ccc(N(C)C)cc3)[C@@H](C)C(=O)N2Cc2ccc(F)cc2)cc1	-1	4	-10	113*	17	0	29*	i
CCN(CC)/C(=N/S(=O)(=O)c1ccc(C)cc1)c1ccccc1	-2	.	8	78*	-1	0	110	i
CCCCCn1c(=O)[nH]c2cc(C(=O)NCCc3ccc(OC)c(OC)c3)ccc2c1=O	-3	0	5	-4	-6	0	.	.
CCN(CC)CCNC(=O)c1cc(-c2cccnc2)nc2ccc(S(=O)(=O)N3CCC(C)CC3)cc12	-6	6	-15	19	3	0	92	i
Cc1ccc(C=NNC(=O)c2ccc(-n3cccc3)cc2)o1	.	0	.	.	.	.	.	.
C/C(C=NNC(=O)CSc1nnc(SCc2ccccc2)s1)=C\c1ccco1	.	6	.	.	.	.	.	.
CC(=NNC(=O)c1cccc(S(=O)(=O)N2CCCC2)c1)c1cccs1	.	3	.	.	.	.	.	.
CC(Cn1ncc(N2CCOCC2)c(Cl)c1=O)=NO	.	3	.	.	.	.	.	.
SMILES	HKDC1 inhibitor	UCH37 inh	H9c2 protect	Beta2AR agonist	PfGluPho inh	aDG glyco act	Beta2AR ag CP1	FAP fluor counter
CN(C)CC(C(=O)c1ccccc1)c1ccccc1 (stereo not drawn)	5	-3	-32	56*	-17	-1	82	i
Cc1ccc2nc(/C(C#N)=C\c3cc(O)ccc3[N+](=O)[O-])[nH]c2c1	-5	3	7	-4	-12	0	.	.
Cc1ccc(-c2nnc(SCc3nc4ccccc4[nH]3)n2Cc2ccco2)cc1	-4	-1	-2	-32	-4	1	106	i
CCOC(=O)N1CCN(c2ncnc3c2[nH]c2ccc(OC)cc23)CC1	12	-99	5	90*	25	1	124	i
Cc1cc(C(=O)NN=Cc2ccc(C)s2)n[nH]1	.	7	.	.	.	.	.	.
Cc1ccc(NC(=O)CCC(=O)NN=Cc2ccco2)c(C)c1	.	3	.	.	.	.	.	.
CC(=O)Nc1cccc(C(C)=NNC(=O)c2ccc(Cn3nc([N+](=O)[O-])c(Cl)c3C)o2)c1	.	1	.	.	.	.	.	.
COc1ccc(C(OCC(O)CNC(C)c2ccccc2)c2ccc(OC)cc2)cc1 (stereo not drawn)	0	2	-2	51*	-15	0	114	i
Cc1ccc2cc(C)c(Sc3nnnn3-c3ccccc3)nc2c1	-7	3	-2	3	9	0	.	.
COCc1ccc(CN2CCCC(C(=O)Nc3ccccc3-c3ccc(OC)cc3)C2)o1 (stereo not drawn)	5	-1	-5	4	3	0	.	.
COc1ccc(C(CCNCc2ccc(OC(C)C)cc2)c2ccccc2OC)cc1 (stereo not drawn)	4	1	-23	23	2	0	54*	i
CCN(C(=S)Nc1cccnc1)c1ccccc1	0	1	-6	-3	7	0	.	.
CC1(C)Cc2c(c(-c3ccco3)nc3sc4c(NCC5CCCO5)ncnc4c23)CO1 (stereo not drawn)	10	-65	0	83*	51	0	10*	i
O=C(OCC(=O)N1CCCC1)c1ccccc1C(=O)c1ccccc1	-3	1	-7	5	12	0	118	i
